Test results from ChEMBL document CHEMBL4196202, “Discovery and Structure-Based Optimization of Benzimidazole-Derived Activators of SOS1-Mediated Nucleotide Exchange on RAS” (J Med Chem, 2018).
Converted amounts (≈) assume the structure as drawn. The source made the active and inactive calls. The calls are words filed in the database; no cut-off is given here.

Assays:
[1] = molecular target: T1, Son of sevenless homolog 1 (Homo sapiens, UniProt Q07889); test: Binding affinity to human recombinant N-terminal His6-tagged SOS1 (564 to 1049 residues) expressed in BL21-RIL Escherichia coli by fluorescent probe S1 based fluorescence polarization anisotrophy saturation binding assay
T1 sequence (Q07889 whole entry): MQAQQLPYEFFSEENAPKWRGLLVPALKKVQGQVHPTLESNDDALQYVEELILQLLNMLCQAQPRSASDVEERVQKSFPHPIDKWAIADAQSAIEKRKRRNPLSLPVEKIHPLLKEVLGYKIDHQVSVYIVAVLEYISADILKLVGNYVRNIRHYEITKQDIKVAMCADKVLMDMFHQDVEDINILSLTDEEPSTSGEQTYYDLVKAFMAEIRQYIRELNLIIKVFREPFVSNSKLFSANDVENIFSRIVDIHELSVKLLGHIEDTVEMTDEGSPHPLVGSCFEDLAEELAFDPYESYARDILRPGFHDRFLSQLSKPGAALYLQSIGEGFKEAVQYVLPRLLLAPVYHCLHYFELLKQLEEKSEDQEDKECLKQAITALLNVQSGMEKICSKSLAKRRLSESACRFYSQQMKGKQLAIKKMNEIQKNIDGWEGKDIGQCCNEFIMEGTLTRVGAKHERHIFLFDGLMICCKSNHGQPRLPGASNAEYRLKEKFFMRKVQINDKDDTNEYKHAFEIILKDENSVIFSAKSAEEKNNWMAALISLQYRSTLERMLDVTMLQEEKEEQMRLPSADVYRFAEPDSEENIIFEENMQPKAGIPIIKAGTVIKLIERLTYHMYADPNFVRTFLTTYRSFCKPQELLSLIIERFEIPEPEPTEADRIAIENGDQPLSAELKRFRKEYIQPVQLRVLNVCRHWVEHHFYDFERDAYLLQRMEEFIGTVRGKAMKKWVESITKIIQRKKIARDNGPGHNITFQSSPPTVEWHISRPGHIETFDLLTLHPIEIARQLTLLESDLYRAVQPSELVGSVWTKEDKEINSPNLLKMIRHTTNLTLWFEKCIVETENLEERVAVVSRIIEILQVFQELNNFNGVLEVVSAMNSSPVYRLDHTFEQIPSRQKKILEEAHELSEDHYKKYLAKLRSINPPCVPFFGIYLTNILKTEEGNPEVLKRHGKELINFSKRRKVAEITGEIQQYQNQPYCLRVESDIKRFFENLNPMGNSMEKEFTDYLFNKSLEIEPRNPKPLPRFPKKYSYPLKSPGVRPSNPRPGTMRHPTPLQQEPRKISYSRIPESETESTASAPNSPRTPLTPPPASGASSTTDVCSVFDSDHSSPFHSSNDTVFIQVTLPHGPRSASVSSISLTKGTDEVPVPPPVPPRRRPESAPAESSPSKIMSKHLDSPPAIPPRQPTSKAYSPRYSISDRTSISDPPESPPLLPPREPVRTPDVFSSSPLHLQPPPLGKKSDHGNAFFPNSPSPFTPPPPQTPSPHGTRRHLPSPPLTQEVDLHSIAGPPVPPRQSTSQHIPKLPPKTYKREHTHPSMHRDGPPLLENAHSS
Method in brief: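 SOS1cat (aa 564–1049) was titrated in a 12-point, 2-fold series from 10 μM top against 50 nM fluorescein-labeled probe. Buffer was 20 mM Tris-HCl pH 7.5, 50 mM NaCl, 1 mM magnesium chloride, with 20 min at room temperature in the dark. Anisotropy was read and Kd reported as mean ± SD of at least three independent experiments.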

[2] = molecular target: T1, Son of sevenless homolog 1; test: Activation of SOS1 in human HeLa cells expressing wild type KRAS assessed as induction of ERK1/2 T202/Y204 phosphorylation incubated for 30 mins by In-cell Western assay; format: cell-based
[3] = molecular target: Son of sevenless homolog 1 (Homo sapiens, UniProt Q07889); test: Activation of SOS1 in human NCI-H727 cells expressing KRAS G12V mutant assessed as induction of ERK1/2 T202/Y204 phosphorylation incubated for 30 mins by In-cell Western assay; format: cell-based
[4] = molecular target: T2, Son of sevenless homolog 1 (Homo sapiens) (UniProt Q07889); test: Biphasic activity at of SOS1 in human HeLa cells expressing wild type KRAS assessed as induction of ERK1/2 T202/Y204 phosphorylation at 1.5 to 100 uM (lower range) incubated for 30 mins by In-cell Western assay; format: cell-based
T2 sequence (whole entry): T1 sequence (Q07889 whole entry)

[5] = molecular target: T2, Son of sevenless homolog 1 (Homo sapiens); test: Biphasic activity at of SOS1 in human HeLa cells expressing wild type KRAS assessed as reduction in ERK1/2 T202/Y204 phosphorylation at 1.5 to 100 uM (higher range) incubated for 30 mins by In-cell Western assay; format: cell-based
[6] = molecular target: T2, Son of sevenless homolog 1 (Homo sapiens); test: Activation of SOS1 in human NCI-H727 cells expressing KRAS G12V mutant assessed as induction of ERK1/2 T202/Y204 phosphorylation at 1.5 to 100 uM (lower range) incubated for 30 mins by In-cell Western assay; format: cell-based
[7] = molecular target: T2, Son of sevenless homolog 1 (Homo sapiens); test: Activation of SOS1 in human NCI-H727 cells expressing KRAS G12V mutant assessed as induction of ERK1/2 T202/Y204 phosphorylation at 1.5 to 100 uM (higher range) incubated for 30 mins by In-cell Western assay; format: cell-based
[8] = molecular target: T2, Son of sevenless homolog 1 (Homo sapiens); test: Activation of SOS1 in human HeLa cells expressing wild type KRAS assessed as increase in RAS-GTP levels at 10 to 30 uM incubated for 10 mins by active RAS pull-down assay; format: cell-based
Method in brief: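 HeLa cells, STR-authenticated and mycoplasma-negative, were passaged at least twice after thaw (25 passages maximum). They were seeded to reach 70% confluency after 24 h, then treated. Active RAS-GTP was captured by RAF1-RBD pull-down and detected by SDS-PAGE and western blot with a pan-RAS antibody and a fluorescent secondary, read on an Odyssey imager. Total RAS and α-tubulin in the input served as loading controls.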

[9] = molecular target: T2, Son of sevenless homolog 1 (Homo sapiens); test: Activation of SOS1 in human HeLa cells expressing wild type KRAS assessed as induction of ERK1/2 T202/Y204 phosphorylation at 1.5 to 100 uM incubated for 30 mins by In-cell Western assay
[10] = molecular target: T1, Son of sevenless homolog 1; test: Binding affinity to human recombinant N-terminal His6-tagged SOS1 (564 to 1049 residues) expressed in BL21-RIL Escherichia coli by fluorescent probe S3 based fluorescence polarization anisotrophy saturation binding assay
Method in brief: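 SOS1cat (aa 564–1049) was titrated in a 16-point, 3-fold series from 10 μM top against 50 nM fluorescein probe S3. Buffer was 20 mM Tris-HCl pH 7.5, 50 mM NaCl, 1 mM magnesium chloride. Fluorescence anisotropy was read and Kd reported as mean ± SD of at least three independent experiments.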

[11] = molecular target: T1, Son of sevenless homolog 1; test: Binding affinity to human recombinant N-terminal His6-tagged SOS1 (564 to 1049 residues) expressed in BL21-RIL Escherichia coli by fluorescent probe S2 based fluorescence polarization anisotrophy saturation binding assay
[12] = molecular target: T2, Son of sevenless homolog 1 (Homo sapiens); test: Activation of SOS1 in human HeLa cells expressing wild type KRAS assessed as increase in RAS-GTP levels at 0.3 to 30 uM incubated for 10 mins by active RAS pull-down assay; format: cell-based
Method in brief: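 HeLa cells seeded to reach 70% confluency after 24 h, then treated. RAS-GTP was captured by a RAF1-RBD active RAS pull-down kit, resolved by SDS-PAGE, blotted to PVDF and probed with pan-RAS antibody. Total RAS and α-tubulin inputs served as loading controls. Detection was by fluorescent secondary antibody on an Odyssey imager.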

[13] = Aqueous solubility in pH 6.8 buffer at 1 mg/mL by HPLC/DAD-UV assay; format: physicochemical
Method in brief: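 Solid compound was dispensed at 1 mg/mL into McIlvaine buffer pH 6.8, with a reference dissolved in acetonitrile/water 1:1 (v/v). Dissolved concentration was quantified by HPLC-DAD-UV. Single experiment.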

[14] = molecular target: T2, Son of sevenless homolog 1 (Homo sapiens); test: Activation of SOS1 in human HeLa cells expressing wild type KRAS assessed as increase in RAS-GTP levels at 0.3 uM incubated for 10 mins by active RAS pull-down assay; format: cell-based

Structure (SMILES) | Kd [1] | EC50 [2] | EC50 [3] | Activity [4] | Activity [5] | Activity [6] | Activity [7] | Activity [8] | Activity [9] | Kd [10] | Kd [11] | Activity [12] | solubility [13] | Activity [14]
Cc1cc(Cn2c(N3CCNCC3)nc3c(-c4ccccc4Cl)cc(Cl)cc32)cc(C)c1F | 0.12 µM | 11 µM | 36.8 µM | Active | Active | Active | inactive | – | – | – | – | – | – | –
Cc1cc(Cn2c(N3CCNCC3)nc3c(N4CCN(C)CC4)cc(Cl)cc32)cc(C)c1F | – | – | – | Active | Active | – | Active | Active | Active | – | – | – | – | –
Cc1cc(Cn2c(N3CCNCC3)nc3ccc(Cl)cc32)cc(C)c1F | 0.46 µM | 14.5 µM | 21.2 µM | Active | Active | Active | Active | – | – | – | – | – | – | –
Cc1cc(Cn2c(N3CC4(CNC4)C3)nc3c(-c4cnc(N)nc4C)cc(Cl)cc32)cc(C)c1F | – | 7.8 µM | 13.4 µM | Active | Active | Active | Active | – | – | 0.012 µM | – | – | – | –
Cc1ncncc1-c1cc(Cl)cc2c1nc(N1CC3(CNC3)C1)n2Cc1ccc(F)cc1 | – | 33.2 µM | 42.5 µM | Active | inactive | Active | inactive | – | – | – | 0.18 µM | Active | – | –
Cc1cc(Cn2c(N3CC4(CNC4)C3)nc3c(N4CCN(C)CC4)cc(Cl)cc32)cc(C)c1F | – | 5.9 µM | 10 µM | Active | Active | Active | Active | Active | Active | 0.044 µM | – | – | > 110 µg/mL | Active
Cc1nc(N)ncc1-c1cc(Cl)cc2c1nc(N1CC3(CNC3)C1)n2Cc1ccc(F)cc1 | – | 14 µM | 27.5 µM | Active | Active | Active | inactive | – | – | 0.036 µM | – | – | – | –
Cc1cc(Cn2c(N3CC4(CNC4)C3)nc3c(-c4cncnc4C)cc(Cl)cc32)cc(C)c1F | – | 11.4 µM | 15.7 µM | Active | Active | Active | Active | – | – | 0.016 µM | – | Active | 3 µg/mL (≈ 6.29 µM) | –
Cc1cc(Cn2c(N3CCNCC3)nc3c(-c4cncnc4C)cc(Cl)cc32)cc(C)c1F | – | 10.2 µM | 14.5 µM | Active | Active | Active | Active | – | – | – | 0.11 µM | Active | – | –
Cc1cc(Cn2c(N3CC4(CNC4)C3)nc3c(-c4ccccc4Cl)cc(Cl)cc32)cc(C)c1F | – | 14 µM | 19.7 µM | Active | Active | Active | Active | – | – | 0.012 µM | – | – | – | –
Cc1cc(Cn2c(N3CC4(CNC4)C3)nc3c(-c4c(C)n[nH]c4C)cc(Cl)cc32)cc(C)c1F | – | 14.1 µM | 21.1 µM | Active | Active | Active | Active | – | – | 0.009 µM | – | – | – | –
Cc1cc(Cn2c(N3CCNCC3)nc3c(-c4cccc(C(F)(F)F)c4)cc(Cl)cc32)cc(C)c1F | 0.67 µM | – | – | – | – | – | – | – | – | – | – | – | – | –
